The target of one experiment is Cathepsin B (Bos taurus, UniProt P07688). The experiment in a line: Inhibition of alpha-keto esters towards cathepsin B at pH 5.2. In a few lines:
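Bovine cathepsin B in 20 mM sodium acetate pH 5.2, 0.5 mM dithiothreitol, 2% DMSO. Substrate Bz-Phe-Val-Arg-p-nitroanilide; p-nitroaniline release followed at 405 nm. Ki reported.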

Another experiment has as its target Calpain 1 (Homo sapiens, UniProt P07384). The experiment in a line: Inhibitory activity of alpha-keto esters towards calpain 1 at pH 8.0. The format is protein-complex assay. Summed up:
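Calpain I purified from human erythrocytes; calpain II from rabbit muscle. Buffer: 25 mM Tris pH 8.0, 1 mM β-mercaptoethanol, 10 mM CaCl2, up to 5% DMSO. Substrate: Suc-Leu-Tyr-AMC at 1–3 mM, 70 nM final enzyme, started with enzyme. AMC fluorescence read at ex 380 / em 460 nm. Initial rates taken at 30–60 s at room temperature, with five or more inhibitor levels and two substrate levels. Ki from Dixon plots, triplicates.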

In another experiment the target is T1, Papain (Carica papaya, UniProt P00784).
T1 sequence (P00784 whole entry): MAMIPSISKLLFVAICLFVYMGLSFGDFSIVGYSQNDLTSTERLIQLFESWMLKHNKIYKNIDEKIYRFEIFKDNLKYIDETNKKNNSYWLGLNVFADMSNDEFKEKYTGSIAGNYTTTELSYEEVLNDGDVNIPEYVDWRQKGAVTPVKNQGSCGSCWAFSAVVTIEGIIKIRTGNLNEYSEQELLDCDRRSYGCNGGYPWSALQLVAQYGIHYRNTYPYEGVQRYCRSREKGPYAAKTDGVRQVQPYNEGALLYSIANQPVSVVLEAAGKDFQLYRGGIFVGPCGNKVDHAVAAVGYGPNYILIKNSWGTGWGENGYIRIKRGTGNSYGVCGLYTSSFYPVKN
Description: Inhibitory activity of alpha-ketoesters towards papain at pH 6.0. Summed up:
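Papain in 100 mM K3PO4, 1 mM EDTA, 2.5 mM cysteine, pH 6.0, 2% DMSO. Substrate Bz-Arg-p-nitroanilide; p-nitroaniline release read at 405 nm. Ki reported.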

For the next experiment, the species on record is Rattus norvegicus. Description: Inhibitory potency against rat platelet membrane permeability at pH 7.35. The format is functional. Summed up: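 Rat platelets from cardiac-puncture blood (citrate-EDTA), gel-filtered in HEPES-Tyrode's pH 7.35, at 10^7/mL. Preincubated 5 min at room temperature with inhibitor from DMSO stocks (2% DMSO), then given 1 μM A23187 plus 2 mM Ca for 5 min. Pellets run on SDS-PAGE and western blotted for spectrin. Densitometry of the 150/155-kDa breakdown doublet gives IC50.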

Experimental findings from ChEMBL document CHEMBL1126888, “Peptide alpha-keto ester, alpha-keto amide, and alpha-keto acid inhibitors of calpains and other cysteine proteases” (J Med Chem, 1993) are described below.

Molecules are shown by their SMILES. pIC50, pKi: −log10 of the molar value.

Calpain 1, sequence (P04632 whole entry): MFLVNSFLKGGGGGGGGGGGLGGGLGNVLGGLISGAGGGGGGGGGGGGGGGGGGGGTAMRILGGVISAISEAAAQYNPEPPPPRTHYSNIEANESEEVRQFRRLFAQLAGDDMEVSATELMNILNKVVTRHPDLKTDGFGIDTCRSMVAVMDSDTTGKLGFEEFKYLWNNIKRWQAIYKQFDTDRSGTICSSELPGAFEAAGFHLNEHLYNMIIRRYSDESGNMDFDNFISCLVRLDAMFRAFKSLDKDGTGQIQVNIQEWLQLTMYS
Calpain 1, sequence (P07384 whole entry): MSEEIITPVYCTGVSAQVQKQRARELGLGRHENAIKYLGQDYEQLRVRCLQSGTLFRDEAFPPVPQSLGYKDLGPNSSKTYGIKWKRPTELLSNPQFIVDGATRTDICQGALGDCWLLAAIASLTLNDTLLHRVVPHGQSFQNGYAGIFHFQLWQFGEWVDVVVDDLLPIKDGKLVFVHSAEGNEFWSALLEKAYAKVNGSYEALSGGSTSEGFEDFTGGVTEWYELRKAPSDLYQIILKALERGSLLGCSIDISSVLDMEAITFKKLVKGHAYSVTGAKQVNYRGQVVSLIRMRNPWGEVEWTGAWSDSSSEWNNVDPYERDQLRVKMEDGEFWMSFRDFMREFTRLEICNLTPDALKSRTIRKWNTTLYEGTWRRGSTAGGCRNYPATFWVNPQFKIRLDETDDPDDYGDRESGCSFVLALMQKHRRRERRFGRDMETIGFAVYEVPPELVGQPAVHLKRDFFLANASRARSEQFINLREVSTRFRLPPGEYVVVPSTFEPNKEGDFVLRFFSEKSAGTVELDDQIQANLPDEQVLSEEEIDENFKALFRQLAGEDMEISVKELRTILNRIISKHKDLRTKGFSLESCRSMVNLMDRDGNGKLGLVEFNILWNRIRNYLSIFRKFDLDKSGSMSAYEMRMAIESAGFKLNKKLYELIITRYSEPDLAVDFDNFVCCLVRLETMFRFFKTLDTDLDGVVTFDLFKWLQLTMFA

On to `CCNC(=O)C(=O)C(Cc1ccccc1)NC(=O)C(CC(C)C)NC(=O)OCc1ccccc1` (stereo unspecified), for which the pKi at Cathepsin B is 5.22; on Calpain 1, 6.70; at Papain, 4.35. Also, the pIC50 in the experiment filed under Rattus norvegicus is 4.66.
For `CC(C)CC(NC(=O)OCc1ccccc1)C(=O)NC(Cc1ccccc1)C(=O)C(=O)NCCc1ccccc1` (stereo unspecified), the results for the pKi at Cathepsin B, on Calpain 1 and at Papain were 5.03, 7.28 and 4.00, respectively. Besides, the pIC50 in the experiment listed under Rattus norvegicus is 4.00.
For the molecule `CCC(NC(=O)C(CC(C)C)NC(=O)OCc1ccccc1)C(=O)C(=O)NCCc1ccccc1` (stereo unspecified), the pKi on Cathepsin B was 5.89; at Calpain 1, 6.70; at Papain it was 4.42. The same molecule gave a pIC50 in the experiment filed under Rattus norvegicus of 4.30.
With `CCC(NC(=O)C(CC(C)C)NC(=O)OCc1ccccc1)C(=O)C(N)=O` (stereo unspecified), the results for the pKi on Cathepsin B, on Calpain 1 and on Papain were 5.47, 6.55 and 3.72, respectively. In the experiment filed under Rattus norvegicus, this molecule gave a pIC50 of 4.05.
As for `CCCC(NC(=O)C(CC(C)C)NC(=O)OCc1ccccc1)C(=O)C(=O)OCC` (stereo unspecified), the pKi was 4.60 at Cathepsin B, 5.85 at Calpain 1 and 3.82 on Papain. Besides, the pIC50 in the experiment filed under Rattus norvegicus was 4.00.
With `CCOC(=O)C(=O)C(Cc1ccccc1)NC(=O)C(CC(C)C)NC(=O)OCc1ccccc1` (stereo unspecified), the pKi on Cathepsin B was 3.47; at Calpain 1 it was 5.74; at Papain it was 4.12. This molecule also had a pIC50 in the experiment listed under Rattus norvegicus of 3.70.
Turning to `CCOC(=O)C(=O)C(CC)NC(=O)C(CC(C)C)NC(=O)OCc1ccccc1` (stereo unspecified), the pKi was 4.52 on Cathepsin B, 5.35 on Calpain 1 and 3.66 at Papain. Moreover, the pIC50 in the experiment filed under Rattus norvegicus is 3.52.
Consider `CC(C)CC(NC(=O)OCc1ccccc1)C(=O)NC(Cc1ccccc1)C(=O)C(=O)O` (stereo unspecified), for which the negative logarithm of the Ki (pKi) at Cathepsin B was 5.35; on Calpain 1, 8.07; at Papain, 5.15. This molecule showed a pIC50 in the experiment filed under Rattus norvegicus of 4.00.
With `CCC(NC(=O)C(CC(C)C)NC(=O)OCc1ccccc1)C(=O)C(=O)O` (stereo unspecified), the figures for the pKi at Cathepsin B, at Calpain 1 and on Papain were 5.82, 7.12 and 4.87, respectively. For the same molecule, the pIC50 in the experiment listed under Rattus norvegicus was 4.00.
